Source: article PMC8161485 (ACS Central Science, 2021)
Substitutions are numbered along the chain they refer to.

Legend:
P450BM3 variant FL#62 = biological target: T1, P450BM3 variant FL#62 (Priestia megaterium, UniProt P14779, A181T/A185V/A198V/A291V/A83V/E253G/F206C/F82S/F88A/H237Q/L354V/P143S/R256S/S227R/T176I/V79A); assay: Heme spin shift binding of MCL to P450 variant FL#62; parameters: species or system Bacillus megaterium
T1 sequence (P14779 1-1049 V79A/F82S/A83V/F88A/P143S/T176I/A181T/A185V/A198V/F206C/S227R/H237Q/E253G/R256S/A291V/L354V): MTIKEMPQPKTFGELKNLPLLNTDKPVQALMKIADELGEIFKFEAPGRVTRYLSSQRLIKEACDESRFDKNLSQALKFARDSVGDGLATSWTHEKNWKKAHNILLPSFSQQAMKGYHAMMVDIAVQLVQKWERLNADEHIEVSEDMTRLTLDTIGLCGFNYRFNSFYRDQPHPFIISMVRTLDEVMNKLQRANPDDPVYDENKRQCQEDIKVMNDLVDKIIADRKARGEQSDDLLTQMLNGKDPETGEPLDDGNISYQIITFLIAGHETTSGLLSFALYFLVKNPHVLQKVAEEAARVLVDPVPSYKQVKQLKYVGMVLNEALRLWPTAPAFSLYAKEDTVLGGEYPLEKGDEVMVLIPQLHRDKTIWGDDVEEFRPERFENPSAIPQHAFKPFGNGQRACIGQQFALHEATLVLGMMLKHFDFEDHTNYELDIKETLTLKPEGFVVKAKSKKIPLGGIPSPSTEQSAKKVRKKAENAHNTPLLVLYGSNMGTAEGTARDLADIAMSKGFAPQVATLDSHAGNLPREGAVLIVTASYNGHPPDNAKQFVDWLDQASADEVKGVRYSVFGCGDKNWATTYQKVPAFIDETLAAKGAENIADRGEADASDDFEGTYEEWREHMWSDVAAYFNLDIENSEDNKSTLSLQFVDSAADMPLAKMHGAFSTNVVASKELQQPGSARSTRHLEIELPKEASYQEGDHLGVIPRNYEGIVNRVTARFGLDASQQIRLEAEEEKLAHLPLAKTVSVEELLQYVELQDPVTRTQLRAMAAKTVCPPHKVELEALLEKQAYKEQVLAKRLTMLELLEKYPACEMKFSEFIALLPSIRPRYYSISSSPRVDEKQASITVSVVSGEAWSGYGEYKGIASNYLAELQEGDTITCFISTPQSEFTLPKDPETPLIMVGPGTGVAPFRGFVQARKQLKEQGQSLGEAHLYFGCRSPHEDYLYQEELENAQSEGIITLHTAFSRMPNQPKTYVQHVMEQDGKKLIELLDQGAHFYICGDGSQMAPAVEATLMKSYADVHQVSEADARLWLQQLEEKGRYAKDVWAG
Outline: (§1)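 Purified P450 (3 μM) in 50 mM potassium phosphate, pH 8.0, titrated with test compound (5–2000 μM) from a 50 mM ethanol stock. A difference spectrum (350–500 nm) was taken at each step. Absorbance change at 390/420 nm (high/low spin) was plotted against concentration, with KD from a nonlinear 1:1 binding fit. At least triplicate, room temperature.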

[1] = system: primary AML specimens derived from patients with relapsed AML; assay: Activity against the four primary AML specimens; assay type: cell-based; conditions: Homo sapiens, read-out: LC50 across the four primary AML specimens
[2] = system: AML01 primary AML specimen; assay: Cell viability of primary AML specimen AML01; assay type: cell-based; conditions: Homo sapiens, AML01, read-out: AML01 LC50
Outline: (§2)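 Primary AML samples came from consenting donors. Live mononuclear cells were isolated on a Ficoll-Paque density gradient and cryopreserved, with 40–70% viability after thawing. Cells were kept at 37 °C, humidified, 5% CO2.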

P450BM3 variant V-H10 = biological target: T2, P450BM3 variant V-H10 (Priestia megaterium, UniProt P14779, A181T/A185V/A198V/A291V/E253G/F206C/F88A/H237Q/L354V/P143S/R256S/S227R/T176I/V79N); assay: Heme spin shift binding of MCL to P450 variant V-H10; parameters: species or system Bacillus megaterium
T2 sequence (P14779 1-1049 V79N/F88A/P143S/T176I/A181T/A185V/A198V/F206C/S227R/H237Q/E253G/R256S/A291V/L354V): T1 sequence (P14779 1-1049 V79A/F82S/A83V/F88A/P143S/T176I/A181T/A185V/A198V/F206C/S227R/H237Q/E253G/R256S/A291V/L354V) with A79N, S82F, V83A
Outline: as §1

[3] = system: AML03 primary AML specimen; assay: Cell viability of primary AML specimen AML03; assay type: cell-based; conditions: Homo sapiens, read-out: AML03 LC50
Outline: as §2

[4] = system: AML04 primary AML specimen; assay: Cell viability of primary AML specimen AML04; assay type: cell-based; conditions: Homo sapiens, read-out: AML04 LC50
Outline: as §2

Molecule `C=C1C(=O)O[C@H]2[C@H]1CCC(C)=C1CC[C@@](C)(O)[C@@H]12` [MCL, micheliolide] has a Kd (P450BM3 variant FL#62) of 61 ± 3 µM, a CC50 [1] of 19 to 22 µM and a CC50 [2] of 18.8 µM. It also gave a Kd (P450BM3 variant V-H10) of 590 ± 90 µM, a CC50 [3] of 15.7 µM and a CC50 [4] of 22.1 µM.
